From ChEMBL document CHEMBL3608292, “Synthesis and biological evaluation of novel myrtucommulones and structural analogues that target mPGES-1 and 5-lipoxygenase” (Eur J Med Chem, 2015)

Columns and labels:
[1] = biological target: T1, Prostaglandin E synthase (Homo sapiens, UniProt O14684); assay: Inhibition of mPGES-1 in microsomal membranes isolated from interleukin-1beta-stimulated human A549 cells using PGH2 as substrate assessed as PGE2 formation preincubated for 15 mins followed by substrate addition measured after 1 min by RP-HPLC analysis; type: cell membranes
T1 sequence (O14684 whole entry): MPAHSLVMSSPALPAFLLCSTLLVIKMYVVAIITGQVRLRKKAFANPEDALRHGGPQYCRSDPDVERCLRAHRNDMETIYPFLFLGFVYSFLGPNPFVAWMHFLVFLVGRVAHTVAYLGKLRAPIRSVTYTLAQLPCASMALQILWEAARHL
Outline: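 A549 cells kept 16 h in DMEM with 2% FCS, then 1 ng/ml IL-1β for 72 h. Cells homogenized and sonicated, microsomes obtained by centrifugation at 10,000 × g then 174,000 × g. Microsomes in 0.1 M potassium phosphate pH 7.4 with 2.5 mM glutathione, preincubated 15 min with compound or 0.3% DMSO. 20 µM PGH₂ (final) for 1 min at 4 °C. Stopped with FeCl₂/citric acid containing 11β-PGE₂, solid-phase extraction, RP-HPLC with UV at 195 nm.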

[2] = biological target: T2, Polyunsaturated fatty acid 5-lipoxygenase (Homo sapiens, UniProt P09917); assay: Inhibition of 5-LO in ionophore A23187-stimulated human PMNL using arachidonic acid as substrate assessed as formation of LTB4, 5(S),12(S)-DiHETE, 5-H(p)ETE preincubated for 15 mins followed by substrate and ionophore addition measured after 10 mins by HPLC analysis
T2 sequence (P09917 whole entry): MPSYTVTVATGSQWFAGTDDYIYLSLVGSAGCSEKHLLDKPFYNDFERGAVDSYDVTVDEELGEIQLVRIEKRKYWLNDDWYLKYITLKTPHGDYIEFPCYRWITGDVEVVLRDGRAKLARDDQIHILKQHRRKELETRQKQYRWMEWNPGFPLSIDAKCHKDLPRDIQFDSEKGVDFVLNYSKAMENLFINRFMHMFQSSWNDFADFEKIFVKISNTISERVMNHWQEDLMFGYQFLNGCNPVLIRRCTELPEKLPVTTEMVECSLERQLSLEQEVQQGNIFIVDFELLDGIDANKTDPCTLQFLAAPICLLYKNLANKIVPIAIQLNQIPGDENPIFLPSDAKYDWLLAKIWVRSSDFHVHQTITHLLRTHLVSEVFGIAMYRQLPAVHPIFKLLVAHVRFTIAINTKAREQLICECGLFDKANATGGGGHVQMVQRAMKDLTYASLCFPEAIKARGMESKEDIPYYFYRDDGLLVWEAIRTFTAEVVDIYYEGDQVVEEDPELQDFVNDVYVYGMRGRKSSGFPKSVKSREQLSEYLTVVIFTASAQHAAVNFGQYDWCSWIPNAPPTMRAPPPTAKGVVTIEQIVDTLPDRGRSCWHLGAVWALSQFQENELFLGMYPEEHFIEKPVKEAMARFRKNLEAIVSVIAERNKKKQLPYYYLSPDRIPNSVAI

[3] = system: Jurkat; assay: Cytotoxicity against human Jurkat cells assessed as induction of cell death after 48 hrs by MTT assay; type: functional, cell-based
Outline: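 Jurkat T cells grown in RPMI 1640 with 10% heat-inactivated FCS, 10 mM HEPES, penicillin/streptomycin at 37 °C, 5% CO₂. Seeded at 2 × 10⁴ per well. Compounds or 0.3% DMSO vehicle added for 48 h. MTT then added until blue staining, cells lysed overnight in 10% SDS/20 mM HCl, absorbance read at 570 nm. Three to four independent experiments.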

[4] = biological target: T3, Polyunsaturated fatty acid 5-lipoxygenase (Homo sapiens) (UniProt P09917); assay: Inhibition of recombinant human 5-LO expressed in Escherichia coli BL21 using arachidonic acid as substrate assessed as remaining activity at 10 uM preincubated for 5 to 10 mins followed by substrate addition measured after 10 mins by HPLC analysis relative to control
T3 sequence (whole entry): T2 sequence (P09917 whole entry)
Outline: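 5-LO expressed in E. coli BL21 from pT3-5-LO plasmid at 37 °C, then partially purified. Enzyme with compound held 5–10 min at 4 °C, prewarmed 30 s at 37 °C. Reaction started with 2 mM CaCl₂ plus 20 µM AA, stopped after 10 min at 37 °C with ice-cold methanol. All-trans LTB₄ isomers and 5-H(P)ETE quantified by HPLC. BWA4C used as control.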

[5] = biological target: T2, Polyunsaturated fatty acid 5-lipoxygenase; assay: Inhibition of recombinant human 5-LO expressed in Escherichia coli BL21 using arachidonic acid as substrate assessed as formation of all-trans isomer of LTB4, 5-H(P)ETE preincubated for 5 to 10 mins followed by substrate addition measured after 10 mins by HPLC analysis

Row | Structure (SMILES) | IC50 [1] | IC50 [2] | EC50 [3] | Activity [4] | IC50 [5]
1 | CC(=O)c1c(O)c(C(C2=C(O)CC(C)(C)CC2=O)C(C)C)c(O)c(C(C2=C(O)CC(C)(C)CC2=O)C(C)C)c1O (stereo not given) | 1100 nM | 8100 nM | 7500 nM | 69.3% | > 10000 nM
2 | CCCCCC(=O)c1c(O)c(C(CC(C)C)C2=C(O)CC(C)(C)CC2=O)c(O)c(C(CC(C)C)C2=C(O)CC(C)(C)CC2=O)c1O (stereo not given) | 810 nM | 7300 nM | 13100 nM |  | 2900 nM
3 | CC(C)CC(=O)c1c(O)c(C(CC(C)C)C2=C(O)C(C)(C)C(=O)C(C)(C)C2=O)c(O)c(C(CC(C)C)C2=C(O)C(C)(C)C(=O)C(C)(C)C2=O)c1O (stereo not given) | 220 nM | 660 nM | 19200 nM |  | 2700 nM
4 | CCCCCC(=O)c1c(O)c(C(C2=C(O)CC(C)(C)CC2=O)C(C)C)c(O)c(C(C2=C(O)CC(C)(C)CC2=O)C(C)C)c1O (stereo not given) | 570 nM | 2700 nM | 3700 nM | 68.7% | > 10000 nM
5 | CCCCCC(=O)c1c(O)c(C(C2=C(O)c3ccccc3C2=O)C(C)C)c(O)c(C(C2=C(O)c3ccccc3C2=O)C(C)C)c1O (stereo not given) |  | 1500 nM | > 30000 nM |  | 1700 nM
6 | CC(C)CC(=O)c1c(O)cc(O)c(C(CC(C)C)C2=C(O)C(C)(C)C(=O)C(C)(C)C2=O)c1O (stereo not given) | 640 nM | 1800 nM | > 30000 nM |  | 4600 nM
7 | CC(C)C(=O)c1c(O)c(C(C2=C(O)c3ccccc3C2=O)C(C)C)c(O)c(C(C2=C(O)c3ccccc3C2=O)C(C)C)c1O (stereo not given) |  |  | > 30000 nM |  | 20000 nM
8 | CCCCCC(=O)c1c(O)c(C(C2=C(O)C(C)(C)C(=O)C(C)(C)C2=O)C(C)C)c(O)c2c1OC1=C(C(=O)C(C)(C)C(=O)C1(C)C)C2C(C)C (stereo not given) | 610 nM | 1300 nM | 2500 nM | 66.7% | > 10000 nM
9 | CCCCCC(=O)c1c(O)c([C@H](C2=C(O)C(C)(C)C(=O)C(C)(C)C2=O)C(C)C)c(O)c([C@H](C2=C(O)C(C)(C)C(=O)C(C)(C)C2=O)C(C)C)c1O [MYRTUCOMMULONE F] | 600 nM | 3100 nM | 2300 nM |  | 7500 nM
10 | O=C1C(C(c2ccccc2)c2c(O)c(C(=O)c3ccccc3)c(O)c(C(C3=C(O)c4ccccc4C3=O)c3ccccc3)c2O)=C(O)c2ccccc21 (stereo not given) | 480 nM | 1800 nM | > 30000 nM |  | 3000 nM
11 | CC(C)C(=O)c1c(O)c([C@@H](C2=C(O)C(C)(C)C(=O)C(C)(C)C2=O)C(C)C)c(O)c2c1OC1=C(C(=O)C(C)(C)C(=O)C1(C)C)[C@@H]2C(C)C | 490 nM | 980 nM | 3400 nM | 82.3% | > 10000 nM
12 | CCCCCC(=O)c1c(O)cc(O)c(C(C2=C(O)C(C)(C)C(=O)C(C)(C)C2=O)C(C)C)c1O (stereo not given) | 390 nM | 1600 nM | > 30000 nM | 72.8% | > 10000 nM
13 | CCCCCC(=O)c1c(O)cc(O)c2c1OC1=C(C(=O)C(C)(C)C(=O)C1(C)C)C2C(C)C (stereo not given) | 6400 nM | 1600 nM | 7400 nM |  | 2500 nM
14 | CC(C)CC(C1=C(O)C(C)(C)C(=O)C(C)(C)C1=O)c1c(O)c(C(=O)C(C)C)c(O)c(C(CC(C)C)C2=C(O)C(C)(C)C(=O)C(C)(C)C2=O)c1O (stereo not given) | 290 nM | 970 nM | 12200 nM |  | 4800 nM
15 | CCCCCC(=O)c1c(O)c(C(C2=C(O)c3ccccc3C2=O)c2ccccc2)c(O)c(C(C2=C(O)c3ccccc3C2=O)c2ccccc2)c1O (stereo not given) | 430 nM | 690 nM | > 30000 nM |  | 460 nM
16 | CC(C)C(=O)c1c(O)cc(O)c(C(C2=C(O)C(C)(C)C(=O)C(C)(C)C2=O)C(C)C)c1O (stereo not given) | 820 nM | 8100 nM | > 30000 nM | 82.5% | > 10000 nM
17 | CC(C)C(C1=C(O)c2ccccc2C1=O)c1c(O)c(C(=O)c2ccccc2)c(O)c(C(C2=C(O)c3ccccc3C2=O)C(C)C)c1O (stereo not given) |  |  | > 30000 nM |  | 
18 | CC(C)C(=O)c1c(O)cc(O)c2c1OC1=C(C(=O)C(C)(C)C(=O)C1(C)C)[C@@H]2C(C)C | 7900 nM | 1600 nM | 8100 nM |  | 6200 nM
19 | CCCCCC(=O)c1c(O)c(C(CC(C)C)C2=C(O)C(C)(C)C(=O)C(C)(C)C2=O)c(O)c(C(CC(C)C)C2=C(O)C(C)(C)C(=O)C(C)(C)C2=O)c1O (stereo not given) | 240 nM | 460 nM | 23500 nM |  | 3500 nM
20 | CC(C)C(=O)c1c(O)c(C(C2=C(O)CC(C)(C)CC2=O)C(C)C)c(O)c(C(C2=C(O)CC(C)(C)CC2=O)C(C)C)c1O (stereo not given) | 2100 nM | 13000 nM | 2000 nM |  | 25000 nM
21 | CC(C)C(=O)c1c(O)c(C(C2=C(O)c3ccccc3C2=O)c2ccccc2)c(O)c(C(C2=C(O)c3ccccc3C2=O)c2ccccc2)c1O (stereo not given) | 810 nM | 1400 nM | > 30000 nM |  | 730 nM
22 | CC(C)CC(=O)c1c(O)c(C(C2=C(O)c3ccccc3C2=O)c2ccccc2)c(O)c(C(C2=C(O)c3ccccc3C2=O)c2ccccc2)c1O (stereo not given) | 650 nM | 2100 nM | > 30000 nM |  | 1200 nM
23 | CCCCCC(=O)c1c(O)c([C@@H](CC(C)C)C2=C(O)C(C)(C)C(=O)C(C)(C)C2=O)c(O)c([C@H](C2=C(O)C(C)(C)C(=O)C(C)(C)C2=O)C(C)C)c1O [MYRTUCOMMULONE H] | 300 nM | 1300 nM | 21900 nM |  | 6600 nM
24 | CC(C)CC(=O)c1c(O)c(C(C2=C(O)c3ccccc3C2=O)C(C)C)c(O)c(C(C2=C(O)c3ccccc3C2=O)C(C)C)c1O (stereo not given) |  | 1300 nM | > 30000 nM |  | 3100 nM
